Measured values taken from article PMC7317421 (Clinical Pharmacology in Drug Development, 2020).
Where two headings read alike, the source gives them in different places.

Tests used:
[1] = humans; cited from earlier work
[2] = format: in vivo, human; settings: for Median Tmax (range) / Cmax / t½: 100 mg single oral dose, Part 3; for Cmax: arithmetic mean (SD); for t½: mean ± SD
[3] = Safety and tolerability: adverse events, vital signs, ECG; format: in vivo, human
In short: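 Observed and self‑reported AEs, clinically significant physical‑exam changes and abnormal laboratory results were recorded. Vital signs and 12‑lead ECGs were monitored throughout. In Part 2, AEs were tallied separately for drug alone (days 1‑13) and for the periods with fructose/D2O. The safety set was everyone receiving ≥1 dose of study drug or fructose/D2O. Data were reviewed on an ongoing basis and summarized descriptively.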

[4] = monkeys; cited from earlier work
[5] = format: in vivo, human; settings: for AUCtau / Cmax: mean (SD)
[6] = rats; cited from earlier work
[7] = Platelet count and mean platelet volume; format: in vivo, human
[8] = Fasting and postprandial serum triglycerides and fasting lipids; format: in vivo, human
In short: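 Part 2, randomized 4:1 to drug or placebo with food, once daily or every 12 hours on days 1‑14. Fasting lipids were sampled after overnight fasts over 16 days. Total cholesterol, direct LDL and HDL were run on an automated chemistry analyzer. Postprandial triglycerides: 12 serial samples over 24 h on days 0 and 12. AUEC by trapezoid rule, averaged as AUEC24/24 when first, last and ≥75% of samples were available. Baseline was the mean of 0‑h values on days 0‑1.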

[9] = Plasma pharmacokinetics, single ascending oral doses after overnight fast; format: in vivo, human; settings: fasted, Part 1; for AUC0‐∞ / Cmax: arithmetic mean (SD); for t½: mean ± SD
In short: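 Randomized, double‑blind, placebo‑controlled interleaving crossover in 2 cohorts of 8. Each cohort received 4 ascending single doses, ≥10 days apart, taken with water after a ≥10‑h overnight fast. Blood sampled up to 72 h postdose. Plasma was extracted by protein precipitation with a stable‑isotope internal standard and measured by LC‑MS/MS with calibration 2.00–1000 ng/mL (LLOQ 2.00 ng/mL). Noncompartmental parameters were summarized descriptively by dose.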

hepatic DNL = assay: Fructose-stimulated hepatic DNL inhibition; format: in vivo, human
In short: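 Part 2, with baseline on day −6 and repeat on day 14 of dosing. On the evening/night before each challenge, subjects drank 4 doses of 70% D2O (60 mL each). Oral fructose 0.25 g/kg was then given every 30 min from 0 to 9.5 h, with dosing at 0 h. Body‑water deuterium was measured. Triglyceride‑palmitate was isolated from plasma by Folch extraction and TLC, and its methyl ester analysed by GC‑pyrolysis isotope‑ratio MS. Basal‑adjusted % newly made palmitate and AUEC10 were calculated.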

[10] = 100 mg single dose, high‐fat meal vs fasted
[11] = 100 mg every 12 hours, same withdrawn subject

Question: For `Cc1nc2ccc(C(=O)N3CCC4(CC3)CC(=O)c3c(cnn3C(C)C)C4)cc2[nH]1` [PF‐05175157], which platelet count [1] is on record?
Answer: decreased platelet count

Question: What does the source list for `COc1cc(C(=O)N2CCC3(CC2)CC(=O)c2c(cnn2C(C)C)C3)cc(-c2ccc(C(=O)O)cc2)n1` [PF‐05221304]?
Answer: Geometric mean AUC0‐∞ ([2]; 100 mg single dose, fasted): 79 320 ng·h/mL; geometric mean Cmax ([2]; 100 mg single dose, fasted, CV% 25%): 7479 ng/mL; Geometric mean AUC0‐∞ ([2]; 100 mg single dose, fed): 72 360 ng·h/mL; geometric mean Cmax ([2]; 100 mg single dose, fed, CV% 41%): 5592 ng/mL; decrease of AUC0‐∞ with food [2, 10]: ~9%; plasma Cmax reduction with food [2, 10]: 25%; Median Tmax (range) ([2]; fasted state): 2.5 (1.0‐3.0) h; Cmax ([2]; fasted state): 7671 (1699.8) ng/mL; t½ ([2]; fasted state): 12.3 ± 2.0 h; Median Tmax (range) ([2]; fed state): 5.0 (2.0‐8.0) h; Cmax ([2]; fed state): 5947 (1982.1) ng/mL; t½ ([2]; fed state): 13.2 ± 3.5 h; subjects with AEs ([3]; Part 1 (single doses, PF‐05221304 or placebo periods)): 5 subjects; subjects with AEs ([3]; Part 3 (100 mg single dose fed/fasted)): 3 subjects; vital signs or cardiac conduction intervals (12‐lead ECG) ([3]; all parts): no clinically significant changes; tolerability ([3]; single 1‐240 mg, repeated 2‐200 mg daily): well tolerated at all doses; maximum tolerated dose ([3]; up to 240 mg single, 200 mg/day repeated): not identified; asymmetric hepatic distribution [4]: ≥ 100 fold; Median Tmax (range) ([5]; Day 1, 1 mg every 12 hours): 3.0 (3.0‐5.0) h; AUCtau ([5]; Day 1, 1 mg every 12 hours): 384.5 (71.1) ng·h/mL; Cmax ([5]; Day 1, 1 mg every 12 hours): 54.4 (9.0) ng/mL; Median Tmax (range) ([5]; Day 1, 3 mg every 12 hours): 5.0 (2.0‐6.0) h; AUCtau ([5]; Day 1, 3 mg every 12 hours): 1038 (131.4) ng·h/mL; Cmax ([5]; Day 1, 3 mg every 12 hours): 142.7 (21.2) ng/mL; Median Tmax (range) ([5]; Day 1, 10 mg every 12 hours): 3.5 (1.0‐5.0) h; AUCtau ([5]; Day 1, 10 mg every 12 hours): 3811 (767.3) ng·h/mL; Cmax ([5]; Day 1, 10 mg every 12 hours): 584.6 (91.2) ng/mL; Median Tmax (range) ([5]; Day 1, 30 mg every 12 hours): 5.0 (3.0‐5.0) h; Cmax ([5]; Day 1, 30 mg every 12 hours): 1689 (256.7) ng/mL; Median Tmax (range) ([5]; Day 1, 40 mg once daily): 4.0 (2.0‐8.0) h; Cmax ([5]; Day 1, 40 mg once daily): 1986 (591.8) ng/mL; Median Tmax (range) ([5]; Day 1, 100 mg every 12 hours): 3.5 (0.5‐5.0) h; Cmax ([5]; Day 1, 100 mg every 12 hours): 6831 (1388.6) ng/mL; Median Tmax (range) ([5]; Day 1, 100 mg once daily): 4.0 (2.0‐6.0) h; Cmax ([5]; Day 1, 100 mg once daily): 5965 (1252.2) ng/mL; Median Tmax (range) ([5]; Day 7, 1 mg every 12 hours): 3.0 (2.0‐5.0) h; AUCtau ([5]; Day 7, 1 mg every 12 hours): 760.4 (202.4) ng·h/mL; Cmax ([5]; Day 7, 1 mg every 12 hours): 91.4 (19.3) ng/mL; Median Tmax (range) ([5]; Day 7, 3 mg every 12 hours): 5.0 (3.0‐5.1) h; AUCtau ([5]; Day 7, 3 mg every 12 hours): 2264 (484.8) ng·h/mL; Cmax ([5]; Day 7, 3 mg every 12 hours): 283.1 (49.1) ng/mL; Median Tmax (range) ([5]; Day 7, 10 mg every 12 hours): 5.0 (5.0‐6.0) h; AUCtau ([5]; Day 7, 10 mg every 12 hours): 8334 (2131.6) ng·h/mL; Cmax ([5]; Day 7, 10 mg every 12 hours): 1009 (215.9) ng/mL; Median Tmax (range) ([5]; Day 7, 30 mg every 12 hours): 5.0 (3.0‐6.0) h; Cmax ([5]; Day 7, 30 mg every 12 hours): 3229 (741.0) ng/mL; Median Tmax (range) ([5]; Day 7, 40 mg once daily): 4.0 (3.0‐6.0) h; Cmax ([5]; Day 7, 40 mg once daily): 2654 (674.6) ng/mL; Median Tmax (range) ([5]; Day 7, 100 mg every 12 hours): 3.5 (3.0‐5.0) h; Median Tmax (range) ([5]; Day 7, 100 mg once daily): 4.0 (2.0‐6.0) h; Cmax ([5]; Day 7, 100 mg once daily): 7894 (1117.5) ng/mL; excreted in urine as unchanged drug over the dosing interval (Aeτ) ([5]; day 7, Part 2): Less than 1%; accumulation for AUCtau ([5]; every‐12‐hour dosing): approximately 2 fold; median Tmax ([5]; multiple oral doses 1‐100 mg every 12 hours and 40‐100 mg once daily with food): 3 to 5 h; accumulation for AUCtau ([5]; once‐daily dosing): approximately 1.5 fold; steady state achieved (trough concentrations) ([5]; repeated dosing, Part 2): ≤ 7 days; asymmetric hepatic distribution [6]: ≥ 100 fold; maximum decline from day 0 in platelet count (1 subject, moderate AE) ([7]; 100 mg every 12 hours, day 13 + 24 hours, one person): 53 000 /µL; platelet volume ([7]; doses ≥20 mg/day administered every 12 hours): increases in platelet volume; platelet count ([7]; repeated doses ≤40 mg/day): No change in platelet count; platelet count ([7]; repeated dosing ≥60 mg/day): gradual decline in platelet count from day 7 onward; lowest platelet count observed ([7]; repeated dosing, Part 2): ≥ 100 000 /µL; platelet count ([7]; single doses, 1‐ to 240‐mg dose range): did not change; elevated fasting serum triglyceride levels (1 subject) [8, 11]: 2.1 fold; elevated postprandial serum triglyceride levels (1 subject) [8, 11]: 2.6 fold; fasting and postprandial serum triglyceride levels ([8]; repeated daily doses ≥40 mg/day): increased; Median Tmax (range) ([9]; 1 mg single oral dose): 2.0 (1.0‐3.0) h; AUC0‐∞ ([9]; 1 mg single oral dose): 670.5 (182.2) ng·h/mL; Cmax ([9]; 1 mg single oral dose): 48.3 (8.2) ng/mL; t½ ([9]; 1 mg single oral dose): 13.6 ± 3.4 h; Median Tmax (range) ([9]; 3 mg single oral dose): 2.5 (1.1‐4.0) h; AUC0‐∞ ([9]; 3 mg single oral dose): 2508 (476.0) ng·h/mL; Cmax ([9]; 3 mg single oral dose): 177.0 (46.3) ng/mL; t½ ([9]; 3 mg single oral dose): 13.5 ± 3.5 h; Median Tmax (range) ([9]; 10 mg single oral dose): 3.0 (1.0‐5.0) h; AUC0‐∞ ([9]; 10 mg single oral dose): 8603 (1603.8) ng·h/mL; Cmax ([9]; 10 mg single oral dose): 608.5 (134.0) ng/mL; t½ ([9]; 10 mg single oral dose): 18.3 ± 2.3 h; Median Tmax (range) ([9]; 30 mg single oral dose): 2.0 (0.5‐4.0) h; Cmax ([9]; 30 mg single oral dose): 2008 (421.7) ng/mL; t½ ([9]; 30 mg single oral dose): 17.6 ± 2.6 h; Median Tmax (range) ([9]; 100 mg single oral dose): 2.0 (1.0‐4.0) h; Cmax ([9]; 100 mg single oral dose): 7435 (1904.5) ng/mL; t½ ([9]; 100 mg single oral dose): 16.0 ± 3.6 h; Median Tmax (range) ([9]; 200 mg single oral dose): 2.0 (0.5‐4.0) h; t½ ([9]; 200 mg single oral dose): 15.3 ± 3.4 h; Median Tmax (range) ([9]; 240 mg single oral dose): 1.5 (1.0‐4.0) h; t½ ([9]; 240 mg single oral dose): 15.2 ± 2.8 h; Adjusted % inhibition of newly made triglyceride‐palmitate (DNL), AUEC10 (hepatic DNL; 10 mg Q12H, day 14 vs baseline (day −6)): 80.0%; hepatic DNL inhibition over a 10‐hour period postdose (hepatic DNL; doses <40 mg/day): ≤ 80%; inhibition of DNL (AUEC of newly made triglyceride‐palmitate), near‐maximal (hepatic DNL; doses ≥40 mg/day, 14 days): > 90%
